Measured values as given in ChEMBL document CHEMBL4118052, “Involvement of the Glucocorticoid Receptor in Pro-inflammatory Transcription Factor Inhibition by Daucane Esters from Laserpitium zernyi” (J Nat Prod, 2017).

How the values were obtained:
[1] = biological target: T1, Glucocorticoid receptor (Homo sapiens) (UniProt P04150); test: (§1) Modulation of glucocorticoid receptor in human A549 cells harboring AP-1-Luc assessed as reduction in PMA-induced AP-1 activity by measuring AP-1 activity at 60 uM preincubated for 1 hr followed by PMA stimulation measured after 5 hrs by luciferase reporter gene assay (reference value: 100%); format: cell-based; design: scale not given: the % may be the effect or the level left
T1 sequence (whole entry): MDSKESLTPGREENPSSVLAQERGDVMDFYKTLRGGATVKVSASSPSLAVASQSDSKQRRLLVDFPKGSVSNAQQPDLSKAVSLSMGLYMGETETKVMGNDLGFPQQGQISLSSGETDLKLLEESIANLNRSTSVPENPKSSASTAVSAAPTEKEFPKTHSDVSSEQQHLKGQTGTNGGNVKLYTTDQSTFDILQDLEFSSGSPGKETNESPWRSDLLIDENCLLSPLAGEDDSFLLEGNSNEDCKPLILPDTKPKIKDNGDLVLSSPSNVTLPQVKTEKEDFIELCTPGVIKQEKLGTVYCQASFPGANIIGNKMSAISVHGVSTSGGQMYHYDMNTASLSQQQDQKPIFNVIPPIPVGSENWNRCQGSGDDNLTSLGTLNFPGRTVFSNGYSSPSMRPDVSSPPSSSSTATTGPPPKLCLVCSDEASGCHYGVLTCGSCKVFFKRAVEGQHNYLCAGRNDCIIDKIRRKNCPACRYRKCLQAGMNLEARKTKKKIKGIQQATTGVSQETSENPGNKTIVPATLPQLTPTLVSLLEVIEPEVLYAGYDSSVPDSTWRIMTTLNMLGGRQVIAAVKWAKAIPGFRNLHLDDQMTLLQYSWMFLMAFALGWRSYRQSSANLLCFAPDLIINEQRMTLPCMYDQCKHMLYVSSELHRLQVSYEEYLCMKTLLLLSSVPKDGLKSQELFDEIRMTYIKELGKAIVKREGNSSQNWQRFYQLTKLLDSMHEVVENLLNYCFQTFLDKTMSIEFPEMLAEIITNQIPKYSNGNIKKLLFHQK
In short: (§2)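 AP-1-Luc A549 cells (9000/well, 24 h) pretreated 1 h with compound (10–60 μM), dexamethasone 1 μM or solvent, then PMA-induced for 5 h. Luciferase activity as % of PMA-induced solvent group. One-way ANOVA with Tukey test.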

[2] = Cytotoxicity against TNFalpha stimulated human A549 cells harboring NFkB-Luc assessed as cell viability at 60 uM preincubated for 1 hr followed by TNFalpha stimulation measured after 5 hrs by Cell-Titer Glo assay (reference value: 100%); format: cell-based; settings: read-out: Activity
In short: (§3)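 A549 cells with stably integrated NF-κB-Luc seeded at 9000/well for 24 h, then exposed to compound (10, 30, 60 μM) or solvent. TNF given 1 h later, 5 h incubation. Cell Titer Glo ATP readout, with TNF-treated solvent group as 100%.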

[3] = biological target: T1, Glucocorticoid receptor (Homo sapiens); test: as §1, with “NFkB-Luc” for “AP-1-Luc”, “TNFalpha-induced NFkB” for “PMA-induced AP-1”, “NFkB” for “AP-1”, “TNFalpha” for “PMA”; format: cell-based; design: scale not given: the % may be the effect or the level left
In short: (§4)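 A549 cells with stably integrated NF-κB-Luc (9000/well, 24 h) given compound at 10, 30 or 60 μM, dexamethasone 1 μM or solvent for 1 h. TNF (200 IU/mL) induction for 5 h, then luciferase read. Values as % of TNF-induced solvent control; four independent replicates; one-way ANOVA.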

A549 [4] = test: Cytotoxicity against PMA stimulated human A549 cells harboring AP-1-Luc assessed as reduction in cell viability preincubated for 1 hr followed by PMA stimulation measured after 5 hrs by Cell-Titer Glo assay; format: cell-based; settings: a549, 5 h
In short: (§5)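 AP-1-Luc A549 cells (9000/well) incubated 24 h, then compound (10, 30, 60 μM) or solvent added. PMA induction 1 h later, 5 h further incubation. Viability by Cell Titer Glo ATP luminescence. Solvent group treated with PMA set as 100%.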

[5] = Cytotoxicity against GR knockout human A549 cells harboring Neo-Luc assessed as cell viability at 60 uM by Cell-Titer Glo assay (reference value: 100%); format: cell-based; settings: read-out: Activity
In short: (§6)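 NeoLuc A549 cells (9000/well) incubated 24 h, then test compound or solvent added; viability by Cell Titer Glo ATP luminescence, run by the same protocol as the reporter assays. Solvent-treated control taken as 100%.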

[6] = Cytotoxicity against PMA stimulated human A549 cells harboring AP-1-Luc assessed as cell viability at 60 uM preincubated for 1 hr followed by PMA stimulation measured after 5 hrs by Cell-Titer Glo assay (reference value: 100%); format: cell-based; settings: read-out: Activity; in short: as §5
[7] = biological target: T1, Glucocorticoid receptor (Homo sapiens); test: Modulation of glucocorticoid receptor in human A549 cells assessed as 0.01 uM dexamethasone-induced GRE-driven promoter activity at 30 uM by luciferase reporter gene assay (reference value: 100%); format: cell-based
In short: (§7)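 A549 cells with a stably integrated GRE-dependent promoter-luciferase construct. Compound at 10 or 30 μM given together with dexamethasone at 0.1 or 0.01 μM. Luciferase expressed as % of Dex-induced expression with solvent alone. Mean ± SD of ≥3 independent replicates.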

A549 [8] = test: Cytotoxicity against TNFalpha stimulated human A549 cells harboring NFkB-Luc assessed as reduction in cell viability preincubated for 1 hr followed by TNFalpha stimulation measured after 5 hrs by Cell-Titer Glo assay; format: cell-based; settings: a549, 5 h; in short: as §3
[9] = biological target: T1, Glucocorticoid receptor (Homo sapiens); test: Modulation of glucocorticoid receptor in human A549 cells assessed as 0.01 uM dexamethasone-induced GRE-driven promoter activity at 10 uM by luciferase reporter gene assay (reference value: 100%); format: cell-based; in short: as §7
[10] = biological target: T1, Glucocorticoid receptor (Homo sapiens); test: Modulation of glucocorticoid receptor in human A549 cells assessed as 0.1 uM dexamethasone-induced GRE-driven promoter activity at 30 uM by luciferase reporter gene assay (reference value: 100%); format: cell-based; in short: as §7
[11] = biological target: T1, Glucocorticoid receptor (Homo sapiens); test: Modulation of glucocorticoid receptor in human A549 cells harboring AP-1-Luc assessed as reduction in PMA-induced AP-1 activity preincubated for 1 hr followed by PMA stimulation measured after 5 hrs by luciferase reporter gene assay; format: cell-based; in short: as §2
[12] = biological target: T1, Glucocorticoid receptor (Homo sapiens); test: Modulation of glucocorticoid receptor in human A549 cells harboring NFkB-Luc assessed as reduction in TNFalpha-induced NFkB activity preincubated for 1 hr followed by TNFalpha stimulation measured after 5 hrs by luciferase reporter gene assay; format: cell-based; in short: as §4
[13] = Cytotoxicity against TNFalpha stimulated human A549 cells harboring NFkB-Luc assessed as cell viability at 30 uM preincubated for 1 hr followed by TNFalpha stimulation measured after 5 hrs by Cell-Titer Glo assay (reference value: 100%); format: cell-based; settings: read-out: Activity; in short: as §3
[14] = Cytotoxicity against PMA stimulated human A549 cells harboring AP-1-Luc assessed as cell viability at 30 uM preincubated for 1 hr followed by PMA stimulation measured after 5 hrs by Cell-Titer Glo assay (reference value: 100%); format: cell-based; settings: read-out: Activity; in short: as §5
[15] = biological target: T1, Glucocorticoid receptor (Homo sapiens); test: Modulation of glucocorticoid receptor in human A549 cells assessed as TNFalpha-induced CCL2 production at 30 uM preincubated for 1 hr followed by TNFalpha stimulation measured after 5 hrs by ELISA (reference value: 100%); format: cell-based
In short: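 Basal (non-reporter) A549 cells treated with compound at 30 μM, then TNF (200 IU/mL). CCL2 protein in medium measured by ELISA, as % of TNF-treated solvent control. Mean ± SD of three independent replicates; Student's t test.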

[16] = biological target: T1, Glucocorticoid receptor (Homo sapiens); test: Modulation of glucocorticoid receptor in human A549 cells assessed as 0.1 uM dexamethasone-induced GRE-driven promoter activity at 10 uM by luciferase reporter gene assay (reference value: 100%); format: cell-based; in short: as §7
A549 [17] = test: Inhibition of TNFalpha-induced NFkB activity in GR knockout human A549 cells harboring NFkB-Luc assessed as NFkB activity at 30 uM preincubated for 1 hr followed by TNFalpha stimulation measured after 5 hrs by luciferase reporter gene assay (reference value: 100%); format: functional; design: scale not given: the % may be the effect or the level left
In short: (§8)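 GR-knockout A549 cells carrying stably integrated NF-κB-Luc. Pretreatment 1 h with compound (30 μM) or dexamethasone (1 μM), then TNF (200 IU/mL) for 5 h. Luciferase luminescence as % of TNF-induced solvent control.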

[18] = Cytotoxicity against GR knockout human A549 cells harboring Neo-Luc assessed as cell viability at 30 uM by Cell-Titer Glo assay (reference value: 100%); format: cell-based; settings: read-out: Activity; in short: as §6
A549 [19] = test: Inhibition of TNFalpha-induced NFkB activity in GR knockout human A549 cells harboring NFkB-Luc assessed as NFkB activity at 1 uM preincubated for 1 hr followed by TNFalpha stimulation measured after 5 hrs by luciferase reporter gene assay (reference value: 100%); format: functional; design: scale not given: the % may be the effect or the level left; in short: as §8
A549 [20] = test: Cytotoxicity against GR knockout human A549 cells harboring Neo-Luc assessed as reduction in cell viability at 60 uM by Cell-Titer Glo assay relative to control; format: cell-based; settings: a549, 60 µM; in short: as §6
A549 [21] = test: Cytotoxicity against TNFalpha stimulated human A549 cells harboring NFkB-Luc assessed as reduction in cell viability at 60 uM preincubated for 1 hr followed by TNFalpha stimulation measured after 5 hrs by Cell-Titer Glo assay relative to control; format: cell-based; settings: a549, 5 h; in short: as §3
A549 [22] = test: Cytotoxicity against PMA stimulated human A549 cells harboring AP-1-Luc assessed as reduction in cell viability at 60 uM preincubated for 1 hr followed by PMA stimulation measured after 5 hrs by Cell-Titer Glo assay relative to control; format: cell-based; settings: a549, 5 h; in short: as §5

Activity [1] [%] | Activity [7] [%] | Activity [9] [%] | Activity [10] [%] | Activity [11] | Activity [12] | Activity [15] [%] | Activity [16] [%] | SMILES | Activity (A549 [4]) | Activity (A549 [8]) | viability at 5 h, 30 µM [13] [%] | viability at 5 h, 30 µM [14] [%] | Activity (A549 [17]) [%] | viability at 30 µM [18] [%] | Activity (A549 [20]) | Activity (A549 [21]) | Activity (A549 [22]) | further results
41 | 48.9 | 70.1 | 67.1 | Dose-dependent effect | Dose-dependent effect | 72.1 | 78 | C/C=C(/C)C(=O)O[C@@H]1C[C@@](O)(C(C)C)[C@@H]2CCC(C)=C[C@@H](OC(C)=O)[C@]21C | Dose-dependent effect | Dose-dependent effect | > 95 | > 95 | 83.6 | > 95 |  |  |  | viability at 5 h, 60 µM [2]: 97.3%; Activity [3]: 52%; viability at 60 µM [5]: 90%; viability at 5 h, 60 µM [6]: 93.4%
 |  |  |  |  |  |  |  | C[C@@H]1C[C@H]2[C@@H]3CCC4=CC(=O)C=C[C@]4(C)[C@@]3(F)[C@@H](O)C[C@]2(C)[C@@]1(O)C(=O)CO [DEXAMETHASONE] |  |  |  |  |  |  |  |  |  | Activity (A549 [19]): 97.2%
41.4 | 80.4 | > 90 | 74.5 | Dose-dependent effect | Dose-dependent effect | 70.1 | > 90 | C/C=C(/C)C(=O)O[C@@H]1C=C(C)CC[C@]2(O)[C@@H](C(C)C)CC(=O)[C@]12C | Dose-dependent effect | Dose-dependent effect | > 97 | > 97 |  | > 97 | <= 10% | <= 10% | <= 10% | 
 | 83.5 | > 90 | > 90 | Dose-dependent effect | Dose-dependent effect |  | > 90 | C/C=C(/C)C(=O)O[C@H]1C[C@@](C)(O)C(=O)[C@@H](OC(=O)/C(C)=C\C)[C@@]2(C)CC[C@@](O)(C(C)C)[C@H]12 | Dose-dependent effect | Dose-dependent effect |  |  |  |  |  |  |  | 
 | 52.8 | > 90 | 71.6 | Dose-dependent effect | Dose-dependent effect |  | > 90 | C/C=C(/C)C(=O)O[C@@H]1C[C@@](O)(C(C)C)[C@@H]2CC=C(C)C(=O)[C@@H](O)[C@]21C | Dose-dependent effect | Dose-dependent effect |  |  |  |  |  |  |  | 
 | 77 | > 90 | 80.9 | Dose-dependent effect | Dose-dependent effect |  | > 90 | C/C=C(/C)C(=O)O[C@@H]1C[C@@](O)(C(C)C)[C@@H]2CCC(C)=C[C@@H](O)[C@]21C | Dose-dependent effect | Dose-dependent effect | > 97 | > 97 | 91.8 | > 97 | <= 10% | <= 10% | <= 10% | 
